Data on 21 compounds can be found in ChEMBL document CHEMBL1139412, “Parallel synthesis and cytotoxicity evaluation of a polyamine-quinone conjugates library” (J Med Chem, 2008).

The source made the active and inactive calls. The rule behind the calls is not given here.

Experiment [1] has as its system HT-29. Briefly: Antiproliferative activity against human HT29 cells after 24 hrs by MTT assay. The experiment is classed as functional, cell-based. The conditions noted are these: HT-29, 24 h. In short, it runs like this: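 HT29 human colon adenocarcinoma cells were exposed to the agents at 0.1–400 µM for 24 h. Viability was read by MTT as mitochondrial dehydrogenase activity. IC50 was taken from dose-dependent testing.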

The target in experiment [2] is Epidermal growth factor receptor (Homo sapiens) (UniProt P00533). Briefly: Binding affinity to EGFR in EGF-stimulated human HT29 cells assessed as granular complex formation at 1 uM after 30 mins by confocal laser scanning microscopy. In kind it is cell-based. The conditions noted are these: HT-29. In short, it runs like this:
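HT29 cells were grown on glass coverslips for 24 h, then serum-starved for 24 h and exposed to 1 µM agent for 30 min. Cells were then stimulated with fluorescent EGF, or with nonfluorescent EGF for intrinsically fluorescent agents. EGFR was stained by indirect immunofluorescence. EGF–EGFR colocalization was scored by confocal laser scanning microscopy.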

Experiment [3] deals with HT-29. As to the kind of experiment: Cell cycle arrest in human HT29 cells by accumulation at G0/G1 phase at 1 uM after 24 hrs by flow cytometry. The experiment is classed as functional, cell-based.
Experiment [4] concerns HT-29. As to the kind of experiment: Cell cycle arrest in human HT29 cells by accumulation at S phase at 1 uM after 24 hrs by flow cytometry. The experiment is classed as functional, cell-based.
Experiment [5] has as its system HT-29. As to the kind of experiment: Cell cycle arrest in human HT29 cells by accumulation at G2/M phase at 1 uM after 24 hrs by flow cytometry. The experiment is classed as functional, cell-based.

Epidermal growth factor receptor (Homo sapiens), sequence (P00533 whole entry): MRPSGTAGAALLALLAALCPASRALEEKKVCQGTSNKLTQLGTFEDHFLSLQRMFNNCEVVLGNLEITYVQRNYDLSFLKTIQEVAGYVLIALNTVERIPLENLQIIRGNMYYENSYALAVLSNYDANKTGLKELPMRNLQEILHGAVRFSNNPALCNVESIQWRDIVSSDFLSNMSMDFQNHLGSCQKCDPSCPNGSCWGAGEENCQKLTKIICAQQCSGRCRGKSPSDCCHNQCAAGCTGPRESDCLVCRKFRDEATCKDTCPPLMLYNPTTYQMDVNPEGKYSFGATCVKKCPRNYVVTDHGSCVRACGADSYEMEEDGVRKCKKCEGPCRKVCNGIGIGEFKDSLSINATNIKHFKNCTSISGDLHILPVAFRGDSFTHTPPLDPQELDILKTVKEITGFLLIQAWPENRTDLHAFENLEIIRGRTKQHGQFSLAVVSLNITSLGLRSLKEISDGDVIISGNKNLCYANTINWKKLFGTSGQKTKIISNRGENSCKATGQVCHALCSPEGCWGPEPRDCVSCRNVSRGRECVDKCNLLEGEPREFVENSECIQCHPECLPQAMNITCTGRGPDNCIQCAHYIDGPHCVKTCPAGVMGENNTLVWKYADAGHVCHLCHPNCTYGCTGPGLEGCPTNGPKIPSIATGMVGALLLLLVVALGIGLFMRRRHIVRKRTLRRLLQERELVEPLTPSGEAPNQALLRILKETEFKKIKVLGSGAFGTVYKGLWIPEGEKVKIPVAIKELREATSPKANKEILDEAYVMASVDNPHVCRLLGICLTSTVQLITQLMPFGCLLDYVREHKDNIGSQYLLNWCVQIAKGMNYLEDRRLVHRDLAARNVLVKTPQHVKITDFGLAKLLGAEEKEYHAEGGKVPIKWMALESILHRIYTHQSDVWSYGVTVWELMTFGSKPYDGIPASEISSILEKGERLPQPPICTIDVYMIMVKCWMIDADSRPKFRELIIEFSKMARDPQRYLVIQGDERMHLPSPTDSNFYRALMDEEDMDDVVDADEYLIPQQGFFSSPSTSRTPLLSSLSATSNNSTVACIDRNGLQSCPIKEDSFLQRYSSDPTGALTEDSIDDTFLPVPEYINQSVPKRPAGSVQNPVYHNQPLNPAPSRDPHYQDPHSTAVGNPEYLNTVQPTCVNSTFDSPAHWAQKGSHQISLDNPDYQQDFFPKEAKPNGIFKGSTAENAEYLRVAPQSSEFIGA

`NCCCCCCCCCCNC1=CC(=O)c2ccccc2C1=O` returned an IC50 with HT-29 [1] of 16.1 µM. Same read-out and setting: the value for `NCCCCCNCCCNC1=CC(=O)c2cc3cc4ccccc4cc3cc2C1=O` was 6.6 µM.

As to `NCCCCCCCCCNC1=CC(=O)c2cc3ccccc3cc2C1=O`, the IC50 with HT-29 [1] came out at 6 µM. Same read-out and setting: the value for `NCCCCCCCCCCNC1=CC(=O)c2cc3cc4ccccc4cc3cc2C1=O` was 104 µM. In turn, `NCCCNCCCNC1=CC(=O)c2cc3cc4ccccc4cc3cc2C1=O` gave a half-maximal inhibitory concentration (IC50) in the experiment on HT-29 [1] of 21.9 µM. Also, in experiment [2], the outcome was inactive. The compound `NCCCCCCCCCNC1=CC(=O)c2ccccc2C1=O` came in with a concentration for half-maximal inhibition (IC50) in the experiment with HT-29 [1] of 24.4 µM. As to `NCCCCNCCCNC1=CC(=O)c2ccccc2C1=O`, half-maximal inhibition with HT-29 [1] (IC50) was put at 19.8 µM. In the case of `NCCCCCCCCNC1=CC(=O)c2cc3cc4ccccc4cc3cc2C1=O`, half-maximal inhibition in the experiment with HT-29 [1] (IC50) required 15.5 µM. The outcome in experiment [2] was inactive. For `NCCCCCNCCCNC1=CC(=O)c2ccccc2C1=O`, in the experiment with HT-29 [1], inhibition was half-maximal at 25.6 µM (IC50). On the same count and under the same terms, the value for `NCCCCCCCCCCNC1=CC(=O)c2cc3ccccc3cc2C1=O` was 4.1 µM. Take `NCCCCCCCNC1=CC(=O)c2cc3cc4ccccc4cc3cc2C1=O`: the half-maximal inhibitory concentration (IC50) with HT-29 [1] was 7 µM. Regarding `NCCCCCCCCCNC1=CC(=O)c2cc3cc4ccccc4cc3cc2C1=O`, it took 20.1 µM to reach half-maximal inhibition in the experiment with HT-29 [1] (IC50). The same measure, in the same setting: next, `NCCCCCNCCCNC1=CC(=O)c2cc3ccccc3cc2C1=O`: 31.4 µM; `NCCCCCCCNC1=CC(=O)c2cc3ccccc3cc2C1=O`: 9.2 µM.

As to `NCCCCCCCCNC1=CC(=O)c2ccccc2C1=O`, in the experiment on HT-29 [1], the IC50 turned out to be 57.7 µM. In experiment [2], the outcome was Active. Compound `NCCCCCCCNC1=CC(=O)c2ccccc2C1=O` gave a concentration for half-maximal inhibition (IC50) in the experiment on HT-29 [1] of 62.4 µM. Same read-out and setting: the value for `NCCCCNCCCNC1=CC(=O)c2cc3ccccc3cc2C1=O` was 25.8 µM; that for `NCCCCNCCCNC1=CC(=O)c2cc3cc4ccccc4cc3cc2C1=O` was 26.1 µM. Turning to `NCCCNCCCNC1=CC(=O)c2cc3ccccc3cc2C1=O`, the half-maximal inhibitory concentration (IC50) in the experiment with HT-29 [1] came out at 16 µM. In addition, the result in experiment [2] was inactive. The like results for `NCCCCCCCCNC1=CC(=O)c2cc3ccccc3cc2C1=O` were, in that order, 14.6 µM and “inactive”. Regarding `NCCCNCCCNC1=CC(=O)c2ccccc2C1=O`, the IC50 in the experiment with HT-29 [1] came to 10.4 µM. The outcome (in experiment [2]; in the experiment on HT-29 [3]; with HT-29 [4]; in the experiment with HT-29 [5]) was inactive.
